The target in one assay is T1, native TRPV3 channels (Homo sapiens, UniProt Q8NET8).
T1 sequence (Q8NET8 1-790): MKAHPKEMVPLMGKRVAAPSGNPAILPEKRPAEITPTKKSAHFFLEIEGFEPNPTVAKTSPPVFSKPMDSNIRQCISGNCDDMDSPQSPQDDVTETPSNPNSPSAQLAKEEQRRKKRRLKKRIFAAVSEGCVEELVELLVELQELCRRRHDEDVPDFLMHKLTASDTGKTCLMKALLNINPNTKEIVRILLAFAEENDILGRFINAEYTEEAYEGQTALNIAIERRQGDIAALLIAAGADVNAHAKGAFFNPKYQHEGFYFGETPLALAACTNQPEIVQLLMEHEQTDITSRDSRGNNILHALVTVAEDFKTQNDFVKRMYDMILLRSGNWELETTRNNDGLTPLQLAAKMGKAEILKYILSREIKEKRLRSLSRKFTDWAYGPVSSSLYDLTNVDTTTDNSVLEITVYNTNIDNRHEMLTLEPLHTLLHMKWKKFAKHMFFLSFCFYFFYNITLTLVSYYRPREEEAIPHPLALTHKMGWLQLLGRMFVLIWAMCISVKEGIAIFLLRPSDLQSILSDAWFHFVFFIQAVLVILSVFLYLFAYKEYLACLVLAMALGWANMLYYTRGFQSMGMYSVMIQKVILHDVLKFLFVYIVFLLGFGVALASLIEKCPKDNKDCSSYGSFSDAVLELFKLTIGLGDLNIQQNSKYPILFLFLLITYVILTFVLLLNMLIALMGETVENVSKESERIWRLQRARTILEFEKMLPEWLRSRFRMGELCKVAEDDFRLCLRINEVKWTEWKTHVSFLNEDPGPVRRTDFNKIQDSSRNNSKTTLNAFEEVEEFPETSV
The format is cell-based. The settings on record: for activation of membrane currents by TRP channel agonists: bath superfusion, 2-APB 30 µM; for increase of 2-APB-activated TRPV3 whole cell current amplitude: 100 µM ATP, n = 4 cells. Summed up:
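Whole-cell voltage clamp of primary human epidermal keratinocytes plated on coverslips and recorded 24–48 h later, at room temperature. Bath was NaCl/KCl/HEPES/glucose/MgCl2/1.8 mM BaCl2, pH 7.4; pipette was Cs-methanesulfonate with ~50 nM free Ca2+, pH 7.3. Voltage steps were run in 30 µM 2-APB, then with 100 µM ATP or vehicle. Tail currents were fitted with Boltzmann functions for V0.5 and VIF; n = 4 cells.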

For another assay, the target named is T2, human TRPV3 (WT) (Homo sapiens, UniProt Q8NET8).
T2 sequence (Q8NET8 1-790): T1 sequence (Q8NET8 1-790)
The format is cell-based.

Assay [1] has as its target T3, TRPV3 R696A (Homo sapiens, UniProt Q8NET8, R696A).
T3 sequence (Q8NET8 1-790 R696A): T1 sequence (Q8NET8 1-790) with R696A
It counts as cell-based.

Another assay addresses T4, WT TRPV3 (Homo sapiens, UniProt Q8NET8).
T4 sequence (Q8NET8 1-790): T1 sequence (Q8NET8 1-790)
The format is biochemical. The settings on record: inside-out patches, +80 mV; for effect on NPOPEN of PI-PLC-stimulated TRPV3: 30 µM diC8-phosphatidylinositol phosphate. An outline of the steps:
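WT TRPV3 was expressed in HM1 cells by calcium-phosphate transfection and recorded 24–48 h later. Inside-out patches were held at +80 mV in symmetrical NaCl/HEPES/EGTA at pH 7.4. Patches got anti-PI(4,5)P2 mAb (1:200) or 0.5 U/ml PI-PLC for 5 min, or 100 µM OAG for 2 min, by perfusion and then a still bath. diC8-phosphoinositides were added after PI-PLC. NPOPEN was taken before and after; Hill fit over 1–60 µM.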

In assay [2] the target is T3, TRPV3 R696A. It counts as biochemical. The settings on record: 30 µM diC8-PI(4,5)P2, inside-out patches. An outline of the steps:
(§1)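 HM1 cells were calcium-phosphate transfected with the mutant channel, GFP-identified, and used 24–48 h later. Inside-out patches were held at +80 mV at 21–24°C in symmetrical 145 mM NaCl, 5 mM […], 20 mM HEPES, 1 mM EGTA, pH 7.4. Patches received anti-PI(4,5)P2 mAb (1:200) or 0.5 U/ml PI-PLC, then 30 µM diC8-PI(4,5)P2. NPOPEN was measured, n = 3–5 patches.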

Another assay concerns the target T5, TRPV3 K705A (Homo sapiens, UniProt Q8NET8, K705A).
T5 sequence (Q8NET8 1-790 K705A): T1 sequence (Q8NET8 1-790) with K705A
It counts as biochemical. The settings on record: 30 µM diC8-PI(4,5)P2, inside-out patches. An outline of the steps: as §1

Where a chain is given by its changes, count along the chain named. Where “and” joins values, the source holds several entries; their conditions need not be identical. Equal values may be shown once. Entries after “also recorded” stand apart in the source; their conditions may differ. Read-outs that look alike come from different tables or passages of the source. Marks after values point to notes of the source that are not given here.

`NCCOB(c1ccccc1)c1ccccc1` [2-APB, 2-aminoethyoxy diphenylborinate]: at native TRPV3 channels (whole cell), the “activation of membrane currents by TRP channel agonists” value (“activation of membrane currents” below) is reported as “activated small voltage-dependent currents”. The “increase in 2-APB potency after CCh exposure” value on human TRPV3 (WT) was “approximately fourfold”.
Consider `Nc1ncnc2c1ncn2[C@@H]1O[C@H](COP(=O)(O)OP(=O)(O)OP(=O)(O)O)[C@@H](O)[C@H]1O` [ATP], for which the “increase of 2-APB-activated TRPV3 whole cell current amplitude” value at native TRPV3 channels (30 µM 2-APB, +80 mV) is listed as 5.6 ± 1.6 fold; at native TRPV3 channels (30 µM 2-APB, −80 mV) it was 6.3 ± 1.9 fold. In addition, the “increase of voltage-independent fraction (VIF)” value on native TRPV3 channels (after 100 µM ATP, 30 µM 2-APB) came out at 26.7 ± 5.1%. The “shift of half-maximal activation (V0.5)” value on native TRPV3 channels (after 100 µM ATP, 30 µM 2-APB) is listed as −61.7 ± 17.8 mV.
On to `C[N+](C)(C)CCOC(N)=O.[Cl-]` [CCh, carbamylcholine], for which, at human TRPV3 (WT), the “Arrhenius slope of temperature-dependent activation” value was 10.3; the “apparent threshold for temperature-dependent activation (Th)” value is 18.3 ^a °C; the “change of thermal coefficient (Q10) by CCh exposure” value was “changed only slightly”; the “fold change in step current” value was 31.1 fold and 31.1 ± 7.9 fold. Moreover, the “shift of apparent threshold for thermal activation (Th)” value on human TRPV3 (WT) is −10 °C. The compound also came in with a ΔVIF at TRPV3 R696A [1] of 21.3%.
With `Cc1ccc(C(C)C)cc1O` [Carvacrol, carvacrol], the “activation of membrane currents” value at native TRPV3 channels (whole cell) is “elicited currents”.
For the compound `CCCCCCCC/C=C\CCCCCCCC(=O)OC[C@H](CO)OC(C)=O` [OAG, 1-oleoyl-2-acetyl-sn-glycerol], the “effect on TRPV3 channel activity (NPOPEN)” value at WT TRPV3 (100 µM OAG) is recorded as “did not significantly increase; also recorded: failed to significantly elevate NPOPEN”.
In the case of `CCCCCCCC(=O)OC[C@H](COP(=O)(O)O[C@@H]1[C@H](O)[C@H](OP(=O)(O)O)[C@@H](O)[C@H](O)[C@H]1O)OC(=O)CCCCCCC` [PI(3)P], the “effect on NPOPEN of PI-PLC-stimulated TRPV3” value (shortened to “effect on NPOPEN”) on WT TRPV3 is on record as “failed to significantly decrease NPOPEN”.
Still for that read-out and setting: the result for `CCCCCCCC(=O)OC[C@H](COP(=O)(O)O[C@H]1[C@H](O)[C@@H](OP(=O)(O)O)[C@H](OP(=O)(O)O)[C@@H](OP(=O)(O)O)[C@H]1O)OC(=O)CCCCCCC` [PI(3,4,5)P3] reads “failed to significantly decrease NPOPEN”.
Regarding `CCCCCCCC(=O)OC[C@H](COP(=O)(O)O[C@@H]1[C@H](O)[C@H](OP(=O)(O)O)[C@@H](O)[C@H](OP(=O)(O)O)[C@H]1O)OC(=O)CCCCCCC` [PI(3,5)P2], the “effect on NPOPEN” value on WT TRPV3 is given as “failed to significantly decrease NPOPEN”.
On the same count and under the same terms, the result for `CCCCCCCC(=O)OC[C@H](COP(=O)(O)O[C@H]1[C@H](O)[C@@H](O)[C@H](OP(=O)(O)O)[C@@H](O)[C@H]1O)OC(=O)CCCCCCC` [PI(4)P] reads “failed to significantly decrease NPOPEN”; that for `CCCCCCCC(=O)OC[C@H](COP(=O)(O)O[C@H]1[C@H](O)[C@@H](OP(=O)(O)O)[C@H](O)[C@@H](O)[C@H]1O)OC(=O)CCCCCCC` [PI(5)P], “failed to significantly decrease NPOPEN”.
As to `N.N.N.N.N.N.N.N.N.N.N.N.N.N.[Cl-].[Cl-].[Cl-].[Cl-].[Cl-].[Cl-].[O-2].[O-2].[Ru+3].[Ru+3].[Ru+4]` [Ruthenium red], the “block of 2-APB-activated current” value at native TRPV3 channels (whole cell, ruthenium red) was “eliminated only the inward component”.
With `COC[C@H]1OC(=O)c2coc3c2[C@@]1(C)C1=C(C3=O)[C@@H]2CCC(=O)[C@@]2(C)C[C@H]1OC(C)=O` [WM, wortmannin], at human TRPV3 (WT), the “current potentiation (fold increase)” value was 9.6 ± 2.2 fold and 13.2 ± 2.8 fold; the ΔV0.5 is reported as −98.4 ± 18.6 mV; the ΔVIF is recorded as 19.7 ± 3.8%.
On to `CC12CCC(CC1=O)C2(C)C` (stereo not drawn) [camphor], for which the “activation of membrane currents” value at native TRPV3 channels (whole cell) is reported as “elicited currents”.
As for `CCCCCCCC(=O)OC[C@H](COP(=O)(O)O[C@@H]1[C@H](O)[C@H](O)[C@@H](OP(=O)(O)O)[C@H](OP(=O)(O)O)[C@H]1O)OC(=O)CCCCCCC` [diC8-PI(4,5)P2, D-myo-phosphatidylinositol 4,5-bisphosphate C8], the “effect on channel activity” value on TRPV3 R696A [2] and at TRPV3 K705A was “unaffected; also recorded: insensitive” each time. In addition, the “effect on NPOPEN” value on WT TRPV3 is given as “nearly maximal inhibitory effect”.

The record behind these values is article PMC3047606 (The Journal of General Physiology, 2011).
